Hits are enriched below; roughly 2.6% of the tested compounds scored in any of these assays.
RanGTP-Impb inh – inhibitors of RanGTP-importin-beta interaction, primary screen, biochemical, FRET, CFP-Ran, YFP-importin-beta, homogeneous; 300,000 tested, 1.1% active; inhibition, % (concentration not given with the values); AID 2216; cell-free CFP-Ran/YFP-importin-beta FRET ratio;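 active = more than half of the replicate wells show a fall in the fluorescence ratio signal beyond about 16%, limit read from the data, passing the limit was not always enough; inconclusive = exactly half of the replicate wells pass the set limit; inactive = fewer than half of replicates pass the limit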
Runt-SMMHC FRET – blocks binding of human RUNX1 Runt domain to CBFb-SMMHC. 220,000 tested, 0.74% active. Q01196+Q13951. inhibition, % at 20 µM. Cerulean-Runt/Venus-CBFb-SMMHC FRET ratio 530/480, 1 h;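 active = mean inhibition across duplicate retests at 20 µM reaching about 50%, limit read from the data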;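 note: inhibitors lower the FRET ratio by blocking Runt binding to CBFb-SMMHC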
Target sequence (Q01196 whole entry, looked up, the tested form may be a part): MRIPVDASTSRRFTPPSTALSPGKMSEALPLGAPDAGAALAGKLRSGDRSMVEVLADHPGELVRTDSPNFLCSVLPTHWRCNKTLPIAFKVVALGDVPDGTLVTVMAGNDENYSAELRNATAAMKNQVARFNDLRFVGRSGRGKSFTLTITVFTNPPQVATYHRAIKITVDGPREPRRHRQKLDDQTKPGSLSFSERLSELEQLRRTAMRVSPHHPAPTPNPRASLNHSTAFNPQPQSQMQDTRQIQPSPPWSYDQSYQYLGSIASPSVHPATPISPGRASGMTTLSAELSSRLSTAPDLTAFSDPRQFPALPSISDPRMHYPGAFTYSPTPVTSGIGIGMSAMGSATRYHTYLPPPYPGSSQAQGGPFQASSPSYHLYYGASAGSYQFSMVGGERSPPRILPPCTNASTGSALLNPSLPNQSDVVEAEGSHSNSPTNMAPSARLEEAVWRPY
Target sequence (Q13951 whole entry, looked up, the tested form may be a part): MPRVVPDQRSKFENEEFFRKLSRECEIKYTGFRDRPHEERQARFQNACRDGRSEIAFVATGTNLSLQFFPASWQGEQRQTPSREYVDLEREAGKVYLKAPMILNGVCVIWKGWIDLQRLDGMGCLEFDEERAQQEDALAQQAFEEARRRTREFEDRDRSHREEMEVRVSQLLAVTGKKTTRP
IMP-1 inh – inhibitors of Pseudomonas aeruginosa IMP-1 metallo-beta-lactamase; purified IMP-1, nitrocefin hydrolysis, epi-absorbance fluorescence; inhibition, % at 5.6 µM; 290,000 tested, 0.45% active; AID 1556;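 active = inhibition above the mean plus 3 SD of all compounds in the same screening run, cut at about 4.5% in these data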
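System: Purified recombinant IMP-1 metallo-beta-lactamase enzyme | Measured by: Fluorescence quenching readout, ex 480/em 530 nm | Replication: Singlicate | Incubation: 15 min preincubation plus 25 min reaction at 25 °C | Evaluation: Percent inhibition from optical density relative to buffer-blank wells | Benchmarks: DMSO with and without IMP-1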
Runt-CBFb FRET – blocks binding of human RUNX1 Runt domain to CBFb; Q01196+Q13951; AID 1496; 220,000 tested, 0.46% active; Cerulean-Runt/Venus-CBFb FRET ratio 530/480, 1 h; inhibition, % at 20 µM;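 active = inhibition over about 50% at 20 µM in the single-dose screen, limit read from the data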
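System: Cerulean-labeled Runt domain protein | Quantity: 100 nM of each labeled protein | Schedule: 1 h compound exposure, room temperature | Detection: Fluorescence energy transfer, 422 nm excitation, 530/480 nm emission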
VIM-2 inh – inhibitors of Pseudomonas aeruginosa VIM-2 metallo-beta-lactamase; purified VIM-2, nitrocefin hydrolysis, epi-absorbance fluorescence; inhibition, % at 5.6 µM; 290,000 tested, 0.89% active; AID 1527;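 active = inhibition above the mean of all tested compounds plus 3 SD, cutoff set per screening run, cut at about 7.5% in these data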;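 note: red hydrolysis product quenches plate fluorescence so inhibitors raise well fluorescence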
A number is an active result; i = inactive; ? = inconclusive; nt = not tested or not shown.

SMILES	RanGTP-Impb inh	Runt-SMMHC FRET	IMP-1 inh	Runt-CBFb FRET	VIM-2 inh
COc1ccc(-c2noc(CCCc3ccccc3)n2)cc1OC	26	i	i	i	i
O=C(NCCNC(=O)c1cc(OCC(F)(F)F)ccc1OCC(F)(F)F)Nc1cccc(C(F)(F)F)c1	?	i	7.0	i	i
O=C(CN1CCOc2ccccc21)NCc1ccco1	?	i	i	i	i
C/C(CC(=O)NCc1ccco1)=N\NC(=O)c1ccc([N+](=O)[O-])cc1Cl	i	nt	i	nt	i
N#Cc1c2c(c(NCCN3CCOCC3)n3c1nc1ccccc13)CCCC2	45.4	111.4	i	50.1	i
N#C/C(=C\c1c(Oc2ccccc2Cl)nc2ccccn2c1=O)C(=O)NC1CCS(=O)(=O)C1 (stereo not drawn)	91	nt	i	nt	i
Cn1c(-c2c(N)n(CCc3ccccc3)c3nc4ccccc4nc23)nc2ccccc21	i	i	i	i	i
CCN(CC)c1ccc2cc(-c3nc(-c4ccc(OC)cc4)cs3)c(=O)oc2c1	nt	61.6	i	i	i
C/C(=N\NC(N)=S)c1ccc(-n2ccnc2)cc1	?	i	i	i	10.0
CC1CCc2nc3sc4c(c3c(N)c2C1)CCCC4 (stereo not drawn)	i	i	i	i	i
CCCc1cc(=O)oc2cc(OCC(=O)Nc3ccc(S(N)(=O)=O)cc3)ccc12	i	nt	15.3	nt	i
Cc1ccc(COC(=O)NCc2cccnc2)cc1	?	nt	i	nt	i
Cc1cc(C)c2c(=O)n(CC(=O)NC3CCCC3)sc2n1	i	52.6	i	i	i
CCCOc1ccccc1C1NC(=O)NC(C)=C1C(=O)OCCOCC (stereo not drawn)	i	i	i	i	i
C/C(=N/NC(=O)c1ccncc1)c1cc2ccc(O)cc2oc1=O	nt	63	i	i	i
COCCN(C(=O)COC(=O)C1CC1C)c1c(N)n(Cc2ccccc2)c(=O)[nH]c1=O (stereo not drawn)	i	nt	nt	nt	nt
N#Cc1c(-c2ccncc2)c2c([nH]c1=O)-c1ccccc1OC2	55.9	nt	i	i	i
CCC(C)C(NS(=O)(=O)c1ccc(C)cc1)C(=O)N1CCOCCOCCOCC1 (stereo not drawn)	i	nt	i	nt	i
COc1ccc(-c2cc(C(=O)NCc3ccco3)c3ccccc3n2)cc1OC	i	nt	nt	nt	nt
COc1cc(NC(=O)CSc2ncnc3c2cnn3Cc2ccccc2)cc(OC)c1	i	i	4.5	i	i
COc1cc(-c2onc3ccc(Br)cc23)cc(OC)c1OC	i	111	i	67	i
CCN(CC)CCN1C2=C(C(=O)CC(C)(C)C2)C(c2cccc(F)c2)C2=C1CC(C)(C)CC2=O	96	86	i	83	i
Cc1cc(Nc2ccc(C)c(C)c2)c2ccccc2n1	i	nt	i	nt	8.6
CCOC(=O)c1cnc2c(C)c(Cl)ccc2c1N1CCOCC1	i	i	i	i	i
C=CCOc1ccccc1/C=c1\sc2nc(=O)c(C)nn2c1=O	nt	i	9.2	i	i
SMILES	RanGTP-Impb inh	Runt-SMMHC FRET	IMP-1 inh	Runt-CBFb FRET	VIM-2 inh
COc1ccc(C(=O)Nc2nnc(SCC(=O)NCc3ccco3)s2)c(OC)c1	i	nt	i	nt	11
O=c1nc2n(Cc3ccccc3)c3ccccc3cc-2c(=O)[nH]1	89	82	i	63	i
Cc1ccc(NC(=O)c2ccc(-n3cncn3)c([N+](=O)[O-])c2)cc1	26	i	i	i	i
CN(C)S(=O)(=O)c1cccc(CSCc2cccc(S(=O)(=O)N(C)C)c2)c1	i	nt	i	nt	i
CCOC(=O)c1c(NC(=O)CSc2nnc(-c3c[nH]c4ccccc34)n2C)sc2c1CCCC2	25.9	i	i	i	i
O=C(Cc1ccc(-n2c(=O)c3ccccc3n(Cc3ccccc3Cl)c2=O)cc1)NCC1CCCO1 (stereo not drawn)	i	i	4.8	i	i
COC(=O)C1=C(N)Oc2cc(C)n(CC3CCCO3)c(=O)c2C1c1ccccc1OC (stereo not drawn)	i	i	i	i	i
Cc1[nH]c(C)c(C(=O)/C=C/c2ccc([N+](=O)[O-])cc2)c1C	i	nt	i	nt	i
COc1cc(CN2CCN(CCCc3ccccc3)CC2CCO)cc(OC)c1 (stereo not drawn)	27.4	nt	i	nt	i
CCOC(=O)N1CC=C2C(C#N)=C(N)C(C#N)(C#N)[C@H](c3ccccc3OCC)[C@H]2C1	i	i	i	i	i
CC1CCCCC1N(C)C1CCN(C(=O)CNC(=O)/C=C/c2cccc(Cl)c2)CC1 (stereo not drawn)	i	nt	i	nt	i
CCOC(=O)c1c(-c2cccs2)csc1NC(C)=O	i	i	i	i	i
O=C(c1ccco1)N1CCN(C(=O)c2cc3ccccc3oc2=O)CC1	i	nt	i	nt	i
C=CCNC(=O)c1cccc(Br)c1	24	i	i	i	i
CSc1ccc(S(=O)(=O)N2CCC(C(=O)NCC3CCCO3)CC2)cc1 (stereo not drawn)	i	nt	i	nt	i
C=CCn1c(C)c(C(C)=O)c(SC)nc1=S	i	i	i	i	i
CCSc1ccc(-c2nn(-c3ccccc3)cc2/C=C(/C#N)C(=O)NC)cc1	nt	60	i	i	i
CCC(C)c1ccc(S(=O)(=O)N2CCN(c3ccccn3)CC2)cc1 (stereo not drawn)	i	nt	i	nt	i
OC12CC3C[C@H](C1)C(N1CCOCC1)[C@@H](C3)C2 (stereo partly drawn)	i	nt	i	nt	i
O=C(NCc1cnn(-c2ccccc2)c1)C1CCC(=O)N(C2CC2)C1 (stereo not drawn)	i	nt	i	nt	i
CC(C)N1CCc2c(sc(NC(=O)c3cc4cc([N+](=O)[O-])ccc4s3)c2C(N)=O)C1	32.9	i	i	i	i
O=C(NC(=S)NCCC1=CCCCC1)c1ccccc1Br	i	i	i	i	24.7
Cc1cc2c3c(ccc(C)c3n1)N=CN2c1ccccc1	92	60	i	65	8.4
CCCCOC(=O)C(C#N)c1nc2ccccc2nc1N1CCN(Cc2ccc3c(c2)OCO3)CC1 (stereo not drawn)	nt	75	i	i	i
COc1ccc(CCNC(=O)Nc2cccs2)c(OC)c1	i	nt	i	nt	i
SMILES	RanGTP-Impb inh	Runt-SMMHC FRET	IMP-1 inh	Runt-CBFb FRET	VIM-2 inh
CCOc1cc(C(N)=O)cc(Br)c1OC	i	i	4.6	i	i
Nc1c(C(=O)NCCN2CCOCC2)c2nc3ccccc3nc2n1CCc1ccccc1	85	i	i	74	i
Cc1nc2c3cc(Cl)ccc3n(CCN3CCCCC3)c2s1	i	i	5.1	i	i
CCn1c(CN2CCOCC2)nnc1SCC(=O)Nc1ccc(C(C)=O)cc1	i	nt	i	nt	i
CC(=O)c1ccc(NC(=O)C2CCN(S(=O)(=O)c3cccs3)CC2)cc1	i	i	i	i	i
CCOc1ccc(CCNC(=O)COC(=O)c2c(C)nn(-c3ccccc3)c2C)cc1OCC	i	nt	i	nt	i
COc1ccc(-c2csc(NC(=O)c3ccc(S(C)(=O)=O)cc3)n2)cc1	i	i	5.6	i	i

Screening results as filed in PubChem BioAssay.
